# Experimental data as given in ChEMBL document CHEMBL1208662, “Antimicrobial activity and a SAR study of some novel benzimidazole derivatives bearing hydrazone moiety” (Eur J Med Chem, 2010).
# Test system: Nakaseomyces glabratus
# Test: Antimicrobial activity against Candida glabrata by broth microdilution method
# Format: functional
# Conditions: not given
# Procedure, shortened: (§1)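 Yeasts grown overnight at 35 ± 1 °C in Sabouraud dextrose broth. Tested by CLSI M7-A7 broth microdilution in Sabouraud dextrose broth, pH 7, two-fold serial dilutions 800 down to 1.5625 μg/mL of DMSO-dissolved compound. DMSO-only control. Inoculum matched to McFarland 0.5, final 0.5-2.5 × 10^5 cfu/mL. MIC is last well without growth, µg/mL. Duplicate readings. Ketoconazole reference.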
row,SMILES,MIC [µg/mL]
1,O=C(O)c1ccc(/C=N/NC(=O)c2ccc(-c3nc4ccccc4[nH]3)cc2)cc1,200
2,N#Cc1ccc(/C=N/NC(=O)c2ccc(-c3nc4ccccc4[nH]3)cc2)cc1,100
3,CC(=O)N1CCN(c2ccc(OCC3COC(Cn4ccnc4)(c4ccc(Cl)cc4Cl)O3)cc2)CC1 (stereo not drawn) [KETOCONAZOLE],25

# Other lines, results leading:
row,MIC [µg/mL],SMILES
1,100,O=C(N/N=C/c1ccc([N+](=O)[O-])cc1)c1ccc(-c2nc3ccccc3[nH]2)cc1
2,100,O=C(N/N=C/c1ccc(C(F)(F)F)cc1)c1ccc(-c2nc3ccccc3[nH]2)cc1
3,50,COc1ccc(/C=N/NC(=O)c2ccc(-c3nc4ccccc4[nH]3)cc2)cc1

# Test system: Pseudomonas aeruginosa
# Test: Antimicrobial activity against Pseudomonas aeruginosa by broth microdilution method
# Format: functional
# Conditions: not given
# Procedure, shortened: (§2)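 CLSI M7-A7 broth microdilution, two-fold serial dilutions 800 down to 1.5625 μg/mL in Mueller–Hinton broth, pH 7. Compounds dissolved in DMSO; DMSO-only solvent control. Overnight cultures at 35 ± 1 °C, inoculum matched to McFarland 0.5, final 0.5-2.5 × 10^5 cfu/mL. MIC taken as last well without growth, µg/mL. Run twice. Chloramphenicol reference.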
row,SMILES,MIC [µg/mL]
1,O=C(O)c1ccc(/C=N/NC(=O)c2ccc(-c3nc4ccccc4[nH]3)cc2)cc1,100
2,N#Cc1ccc(/C=N/NC(=O)c2ccc(-c3nc4ccccc4[nH]3)cc2)cc1,50
3,O=C(N[C@H](CO)[C@H](O)c1ccc([N+](=O)[O-])cc1)C(Cl)Cl [CHLORAMPHENICOL],50

# Further lines, results first:
row,MIC [µg/mL],SMILES
1,50,O=C(N/N=C/c1ccc([N+](=O)[O-])cc1)c1ccc(-c2nc3ccccc3[nH]2)cc1
2,50,O=C(N/N=C/c1ccc(C(F)(F)F)cc1)c1ccc(-c2nc3ccccc3[nH]2)cc1
3,25,COc1ccc(/C=N/NC(=O)c2ccc(-c3nc4ccccc4[nH]3)cc2)cc1

# Test system: Escherichia coli
# Test: Antimicrobial activity against Escherichia coli 25922 by broth microdilution method
# Format: functional
# Conditions: not given
# Procedure, shortened: as §2
row,SMILES,MIC [µg/mL]
1,O=C(O)c1ccc(/C=N/NC(=O)c2ccc(-c3nc4ccccc4[nH]3)cc2)cc1,200
2,N#Cc1ccc(/C=N/NC(=O)c2ccc(-c3nc4ccccc4[nH]3)cc2)cc1,100
3,O=C(N[C@H](CO)[C@H](O)c1ccc([N+](=O)[O-])cc1)C(Cl)Cl [CHLORAMPHENICOL],12.5

# Continued, values first:
row,MIC [µg/mL],SMILES
1,100,O=C(N/N=C/c1ccc([N+](=O)[O-])cc1)c1ccc(-c2nc3ccccc3[nH]2)cc1
2,100,O=C(N/N=C/c1ccc(C(F)(F)F)cc1)c1ccc(-c2nc3ccccc3[nH]2)cc1
3,50,COc1ccc(/C=N/NC(=O)c2ccc(-c3nc4ccccc4[nH]3)cc2)cc1

# Test system: Candida tropicalis
# Test: Antimicrobial activity against Candida tropicalis by broth microdilution method
# Format: functional
# Conditions: not given
# Procedure, shortened: as §1
row,SMILES,MIC [µg/mL]
1,O=C(O)c1ccc(/C=N/NC(=O)c2ccc(-c3nc4ccccc4[nH]3)cc2)cc1,200
2,N#Cc1ccc(/C=N/NC(=O)c2ccc(-c3nc4ccccc4[nH]3)cc2)cc1,50
3,CC(=O)N1CCN(c2ccc(OCC3COC(Cn4ccnc4)(c4ccc(Cl)cc4Cl)O3)cc2)CC1 (stereo not drawn) [KETOCONAZOLE],50

# Second part, the compound after the results:
row,MIC [µg/mL],SMILES
1,100,O=C(N/N=C/c1ccc([N+](=O)[O-])cc1)c1ccc(-c2nc3ccccc3[nH]2)cc1
2,50,O=C(N/N=C/c1ccc(C(F)(F)F)cc1)c1ccc(-c2nc3ccccc3[nH]2)cc1
3,50,COc1ccc(/C=N/NC(=O)c2ccc(-c3nc4ccccc4[nH]3)cc2)cc1

# Test system: Listeria monocytogenes
# Test: Antimicrobial activity against Listeria monocytogenes by broth microdilution method
# Format: functional
# Conditions: not given
# Procedure, shortened: as §2
row,SMILES,MIC [µg/mL]
1,O=C(O)c1ccc(/C=N/NC(=O)c2ccc(-c3nc4ccccc4[nH]3)cc2)cc1,400
2,N#Cc1ccc(/C=N/NC(=O)c2ccc(-c3nc4ccccc4[nH]3)cc2)cc1,200
3,O=C(N[C@H](CO)[C@H](O)c1ccc([N+](=O)[O-])cc1)C(Cl)Cl [CHLORAMPHENICOL],50

# Next, values leading:
row,MIC [µg/mL],SMILES
1,200,O=C(N/N=C/c1ccc([N+](=O)[O-])cc1)c1ccc(-c2nc3ccccc3[nH]2)cc1
2,200,O=C(N/N=C/c1ccc(C(F)(F)F)cc1)c1ccc(-c2nc3ccccc3[nH]2)cc1
3,200,COc1ccc(/C=N/NC(=O)c2ccc(-c3nc4ccccc4[nH]3)cc2)cc1

# Test system: Staphylococcus aureus
# Test: Antimicrobial activity against Staphylococcus aureus by broth microdilution method
# Format: functional
# Conditions: not given
# Procedure, shortened: as §2
row,SMILES,MIC [µg/mL]
1,O=C(O)c1ccc(/C=N/NC(=O)c2ccc(-c3nc4ccccc4[nH]3)cc2)cc1,50
2,N#Cc1ccc(/C=N/NC(=O)c2ccc(-c3nc4ccccc4[nH]3)cc2)cc1,25
3,O=C(N[C@H](CO)[C@H](O)c1ccc([N+](=O)[O-])cc1)C(Cl)Cl [CHLORAMPHENICOL],12.5

# Continued, values first:
row,MIC [µg/mL],SMILES
1,25,O=C(N/N=C/c1ccc([N+](=O)[O-])cc1)c1ccc(-c2nc3ccccc3[nH]2)cc1
2,25,O=C(N/N=C/c1ccc(C(F)(F)F)cc1)c1ccc(-c2nc3ccccc3[nH]2)cc1
3,25,COc1ccc(/C=N/NC(=O)c2ccc(-c3nc4ccccc4[nH]3)cc2)cc1

# Test system: Candida albicans
# Test: Antimicrobial activity against Candida albicans by broth microdilution method
# Format: functional
# Conditions: not given
# Procedure, shortened: as §1
row,SMILES,MIC [µg/mL]
1,O=C(O)c1ccc(/C=N/NC(=O)c2ccc(-c3nc4ccccc4[nH]3)cc2)cc1,200
2,N#Cc1ccc(/C=N/NC(=O)c2ccc(-c3nc4ccccc4[nH]3)cc2)cc1,100
3,CC(=O)N1CCN(c2ccc(OCC3COC(Cn4ccnc4)(c4ccc(Cl)cc4Cl)O3)cc2)CC1 (stereo not drawn) [KETOCONAZOLE],50

# Next, values leading:
row,MIC [µg/mL],SMILES
1,50,O=C(N/N=C/c1ccc([N+](=O)[O-])cc1)c1ccc(-c2nc3ccccc3[nH]2)cc1
2,100,O=C(N/N=C/c1ccc(C(F)(F)F)cc1)c1ccc(-c2nc3ccccc3[nH]2)cc1
3,100,COc1ccc(/C=N/NC(=O)c2ccc(-c3nc4ccccc4[nH]3)cc2)cc1

# Test system: Klebsiella pneumoniae
# Test: Antimicrobial activity against Klebsiella pneumoniae by broth microdilution method
# Format: functional
# Conditions: not given
# Procedure, shortened: as §2
row,SMILES,MIC [µg/mL]
1,O=C(O)c1ccc(/C=N/NC(=O)c2ccc(-c3nc4ccccc4[nH]3)cc2)cc1,50
2,N#Cc1ccc(/C=N/NC(=O)c2ccc(-c3nc4ccccc4[nH]3)cc2)cc1,12.5
3,O=C(N[C@H](CO)[C@H](O)c1ccc([N+](=O)[O-])cc1)C(Cl)Cl [CHLORAMPHENICOL],12.5

# More lines, now with the values ahead:
row,MIC [µg/mL],SMILES
1,25,O=C(N/N=C/c1ccc([N+](=O)[O-])cc1)c1ccc(-c2nc3ccccc3[nH]2)cc1
2,25,O=C(N/N=C/c1ccc(C(F)(F)F)cc1)c1ccc(-c2nc3ccccc3[nH]2)cc1
3,25,COc1ccc(/C=N/NC(=O)c2ccc(-c3nc4ccccc4[nH]3)cc2)cc1

# Test system: Salmonella typhimurium
# Test: Antimicrobial activity against Salmonella Typhimurium by broth microdilution method
# Format: functional, Salmonella enterica subsp. enterica serovar Typhimurium
# Conditions: Salmonella enterica
# Procedure, shortened: as §2
row,SMILES,MIC [µg/mL]
1,O=C(O)c1ccc(/C=N/NC(=O)c2ccc(-c3nc4ccccc4[nH]3)cc2)cc1,25
2,N#Cc1ccc(/C=N/NC(=O)c2ccc(-c3nc4ccccc4[nH]3)cc2)cc1,12.5
3,O=C(N[C@H](CO)[C@H](O)c1ccc([N+](=O)[O-])cc1)C(Cl)Cl [CHLORAMPHENICOL],12.5

# More lines, now with the values ahead:
row,MIC [µg/mL],SMILES
1,12.5,O=C(N/N=C/c1ccc([N+](=O)[O-])cc1)c1ccc(-c2nc3ccccc3[nH]2)cc1
2,12.5,O=C(N/N=C/c1ccc(C(F)(F)F)cc1)c1ccc(-c2nc3ccccc3[nH]2)cc1
3,6.25,COc1ccc(/C=N/NC(=O)c2ccc(-c3nc4ccccc4[nH]3)cc2)cc1

# Test system: Bacillus subtilis
# Test: Antimicrobial activity against Bacillus subtilis by broth microdilution method
# Format: functional
# Conditions: not given
# Procedure, shortened: as §2
row,SMILES,MIC [µg/mL]
1,O=C(O)c1ccc(/C=N/NC(=O)c2ccc(-c3nc4ccccc4[nH]3)cc2)cc1,50
2,N#Cc1ccc(/C=N/NC(=O)c2ccc(-c3nc4ccccc4[nH]3)cc2)cc1,50
3,O=C(N[C@H](CO)[C@H](O)c1ccc([N+](=O)[O-])cc1)C(Cl)Cl [CHLORAMPHENICOL],12.5

# Continued, values first:
row,MIC [µg/mL],SMILES
1,50,O=C(N/N=C/c1ccc([N+](=O)[O-])cc1)c1ccc(-c2nc3ccccc3[nH]2)cc1
2,50,O=C(N/N=C/c1ccc(C(F)(F)F)cc1)c1ccc(-c2nc3ccccc3[nH]2)cc1
3,25,COc1ccc(/C=N/NC(=O)c2ccc(-c3nc4ccccc4[nH]3)cc2)cc1

# Test system: Proteus vulgaris
# Test: Antimicrobial activity against Proteus vulgaris by broth microdilution method
# Format: functional
# Conditions: not given
# Procedure, shortened: as §2
row,SMILES,MIC [µg/mL]
1,O=C(O)c1ccc(/C=N/NC(=O)c2ccc(-c3nc4ccccc4[nH]3)cc2)cc1,100
2,N#Cc1ccc(/C=N/NC(=O)c2ccc(-c3nc4ccccc4[nH]3)cc2)cc1,50
3,O=C(N[C@H](CO)[C@H](O)c1ccc([N+](=O)[O-])cc1)C(Cl)Cl [CHLORAMPHENICOL],50

# More lines, now with the values ahead:
row,MIC [µg/mL],SMILES
1,50,O=C(N/N=C/c1ccc([N+](=O)[O-])cc1)c1ccc(-c2nc3ccccc3[nH]2)cc1
2,50,O=C(N/N=C/c1ccc(C(F)(F)F)cc1)c1ccc(-c2nc3ccccc3[nH]2)cc1
3,50,COc1ccc(/C=N/NC(=O)c2ccc(-c3nc4ccccc4[nH]3)cc2)cc1

# Test system: Escherichia coli
# Test: Antimicrobial activity against Escherichia coli 35218 by broth microdilution method
# Format: functional
# Conditions: not given
# Procedure, shortened: as §2
row,SMILES,MIC [µg/mL]
1,O=C(O)c1ccc(/C=N/NC(=O)c2ccc(-c3nc4ccccc4[nH]3)cc2)cc1,50
2,N#Cc1ccc(/C=N/NC(=O)c2ccc(-c3nc4ccccc4[nH]3)cc2)cc1,25
3,O=C(N[C@H](CO)[C@H](O)c1ccc([N+](=O)[O-])cc1)C(Cl)Cl [CHLORAMPHENICOL],12.5

# Other lines, results leading:
row,MIC [µg/mL],SMILES
1,25,O=C(N/N=C/c1ccc([N+](=O)[O-])cc1)c1ccc(-c2nc3ccccc3[nH]2)cc1
2,25,O=C(N/N=C/c1ccc(C(F)(F)F)cc1)c1ccc(-c2nc3ccccc3[nH]2)cc1
3,25,COc1ccc(/C=N/NC(=O)c2ccc(-c3nc4ccccc4[nH]3)cc2)cc1

# Test system: Enterococcus faecalis
# Test: Antimicrobial activity against Enterococcus faecalis by broth microdilution method
# Format: functional
# Conditions: not given
# Procedure, shortened: as §2
row,SMILES,MIC [µg/mL]
1,O=C(O)c1ccc(/C=N/NC(=O)c2ccc(-c3nc4ccccc4[nH]3)cc2)cc1,50
2,N#Cc1ccc(/C=N/NC(=O)c2ccc(-c3nc4ccccc4[nH]3)cc2)cc1,12.5
3,O=C(N[C@H](CO)[C@H](O)c1ccc([N+](=O)[O-])cc1)C(Cl)Cl [CHLORAMPHENICOL],12.5

# The remaining lines, values ahead:
row,MIC [µg/mL],SMILES
1,25,O=C(N/N=C/c1ccc([N+](=O)[O-])cc1)c1ccc(-c2nc3ccccc3[nH]2)cc1
2,12.5,O=C(N/N=C/c1ccc(C(F)(F)F)cc1)c1ccc(-c2nc3ccccc3[nH]2)cc1
3,12.5,COc1ccc(/C=N/NC(=O)c2ccc(-c3nc4ccccc4[nH]3)cc2)cc1
